For one series, the system named is A549 cells. The series can be described thus: PD-L1 and EVs in A549 cells treated with GW4869. The format is cell-based, human. As to conditions: 10 μmol/L. A digest of the protocol: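 A549 or LSD1-knockout A549 cells (lentiviral editing, antibiotic selection, PCR/sequencing check, single-cell cloning) are treated ± 10 μmol/L GW4869. Conditioned medium is spun 3000 × g, 10 min, 4 °C. EVs are precipitated with an equal volume of isolation reagent at 4 °C, pelleted 10,000 × g, 60 min, 4 °C, and PBS-washed. Characterisation by TEM/NTA. PD-L1, ALIX, TSG101 and CD9 are detected by western blot from equal cell numbers.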

Another series deals with LLC tumor-bearing mice. The series can be described thus: In vivo biodistribution. Set-up: species or system mouse. As to conditions: i.v., over time. The essentials:
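Cy5.5-loaded liposomes stand in for drug and anti-PD1. Free Cy5.5 or Cy5.5-nanoparticles (3 mg/kg Cy5.5 equivalent) are injected via the tail vein into LLC tumour-bearing nude mice. Mice are imaged under anaesthesia at 2, 4, 6, 8, 12 and 24 h (λex/λem 680/704 nm). Mean tumour ROI fluorescence is quantified. Organs and tumours are imaged ex vivo at 24 h.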

For the compound `O=C(/C=C/c1ccc(/C=C/C(=O)Nc2ccc(C3=NCCN3)cc2)cc1)Nc1ccc(C2=NCCN2)cc1` [GW4869], in the series on A549 cells (A549 cells), the “levels of EVs and EVs-PD-L1” value was “reduced”; the “membrane PD-L1 and total PD-L1” value is listed as “significant accumulation”. Besides, the “membrane PD-L1” value in the series on A549 cells (LSD1-knockout A549 cells) was “induced the accumulation”.

Regarding Cy5.5, the “accumulation at the tumor site compared with Cy5.5-FPNs” value in the series on LLC tumor-bearing mice is reported as “much lower”.

These data come from article PMC12750163 (Acta Pharmaceutica Sinica. B, 2025).
